The target in data set [1] is T1, Dual specificity protein kinase TTK (Homo sapiens, UniProt P33981).
T1 sequence (P33981 whole entry): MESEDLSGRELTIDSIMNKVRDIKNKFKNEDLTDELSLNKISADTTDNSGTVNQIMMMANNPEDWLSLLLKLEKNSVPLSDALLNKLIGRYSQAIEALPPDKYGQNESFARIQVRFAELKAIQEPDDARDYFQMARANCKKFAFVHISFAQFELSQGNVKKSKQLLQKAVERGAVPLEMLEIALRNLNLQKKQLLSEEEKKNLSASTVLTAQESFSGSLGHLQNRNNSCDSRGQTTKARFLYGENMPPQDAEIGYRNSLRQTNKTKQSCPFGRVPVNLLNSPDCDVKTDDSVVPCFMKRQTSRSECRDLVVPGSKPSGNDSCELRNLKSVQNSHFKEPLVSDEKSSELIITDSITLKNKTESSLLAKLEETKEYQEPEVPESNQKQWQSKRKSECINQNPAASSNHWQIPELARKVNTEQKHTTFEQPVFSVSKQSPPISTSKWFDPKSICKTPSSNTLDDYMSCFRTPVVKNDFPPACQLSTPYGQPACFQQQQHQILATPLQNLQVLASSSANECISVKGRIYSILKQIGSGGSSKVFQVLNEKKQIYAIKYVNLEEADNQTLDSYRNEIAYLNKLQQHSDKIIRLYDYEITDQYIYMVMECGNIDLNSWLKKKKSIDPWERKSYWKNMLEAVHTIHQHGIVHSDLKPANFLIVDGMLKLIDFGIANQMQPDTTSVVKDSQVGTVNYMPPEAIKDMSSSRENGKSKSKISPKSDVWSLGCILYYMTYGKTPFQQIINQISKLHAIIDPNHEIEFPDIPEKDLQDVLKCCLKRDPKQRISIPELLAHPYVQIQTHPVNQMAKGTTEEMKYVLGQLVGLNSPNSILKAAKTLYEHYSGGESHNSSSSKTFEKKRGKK
The experiment in a line: Inhibition of GST-fused full length human TTK compound pre-incubated for 15 mins prior ATP addition by MBP-based assay.

The target of data set [2] is Receptor-type tyrosine-protein kinase FLT3 (Homo sapiens) (UniProt P36888). Description: Inhibition of FLT3 (unknown origin) by FRET-based homogenous assay.
Chain of Receptor-type tyrosine-protein kinase FLT3 (Homo sapiens) (P36888 whole entry): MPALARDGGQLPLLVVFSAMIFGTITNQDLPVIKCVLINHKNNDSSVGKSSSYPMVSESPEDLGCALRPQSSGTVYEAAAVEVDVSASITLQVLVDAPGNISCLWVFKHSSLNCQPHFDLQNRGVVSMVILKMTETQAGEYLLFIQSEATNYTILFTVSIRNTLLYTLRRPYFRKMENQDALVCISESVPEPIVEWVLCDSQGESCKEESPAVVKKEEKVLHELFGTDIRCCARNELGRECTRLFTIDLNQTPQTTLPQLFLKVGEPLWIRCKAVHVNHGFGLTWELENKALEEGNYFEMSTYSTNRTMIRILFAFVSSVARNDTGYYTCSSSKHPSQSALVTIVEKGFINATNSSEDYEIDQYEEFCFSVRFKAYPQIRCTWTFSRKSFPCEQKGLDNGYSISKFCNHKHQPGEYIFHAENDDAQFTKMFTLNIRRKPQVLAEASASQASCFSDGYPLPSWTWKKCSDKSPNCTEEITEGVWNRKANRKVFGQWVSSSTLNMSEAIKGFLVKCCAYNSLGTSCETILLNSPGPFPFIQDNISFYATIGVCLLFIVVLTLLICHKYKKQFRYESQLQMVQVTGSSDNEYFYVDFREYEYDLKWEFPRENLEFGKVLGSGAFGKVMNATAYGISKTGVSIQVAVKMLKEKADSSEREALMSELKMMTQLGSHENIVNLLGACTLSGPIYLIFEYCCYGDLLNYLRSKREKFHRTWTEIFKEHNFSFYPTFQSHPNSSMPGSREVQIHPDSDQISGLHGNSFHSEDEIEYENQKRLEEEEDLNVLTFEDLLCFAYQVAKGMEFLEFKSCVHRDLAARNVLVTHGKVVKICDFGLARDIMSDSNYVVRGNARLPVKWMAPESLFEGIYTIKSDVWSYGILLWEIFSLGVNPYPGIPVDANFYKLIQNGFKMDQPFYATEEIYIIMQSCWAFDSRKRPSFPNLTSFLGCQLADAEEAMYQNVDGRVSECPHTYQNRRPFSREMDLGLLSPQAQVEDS
Data set [3] is described as follows: Cell cycle arrest in human HCT116 cells at 500 to 2500 nM after 2 days by flow cytometry. Particulars: HCT-116. The class given is functional, cell-based.
Data set [4] can be described thus: Antitumor activity against human HCT116 cells xenografted in SCID mouse assessed as tumor growth inhibition at 15 mg/kg, ip qd for 5 days. The format is functional. To be noted: HCT-116, ip, 120 h, route intraperitoneal, read-out: TGI. In short, it runs like this: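 HCT116 xenografts were grown in mice and dosed by the intraperitoneal route once daily. Tumor volume was tracked and compared with a negative-control arm, and the result was expressed as percent tumor growth inhibition. Body weight was monitored across all arms.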
In general terms: A xenograft is tissue or cells of one species grown in another, often human tumour cells in immunodeficient mice.

Data set [5] deals with T2, Serine/threonine-protein kinase PLK4 (Homo sapiens, UniProt O00444).
T2 sequence (O00444 whole entry): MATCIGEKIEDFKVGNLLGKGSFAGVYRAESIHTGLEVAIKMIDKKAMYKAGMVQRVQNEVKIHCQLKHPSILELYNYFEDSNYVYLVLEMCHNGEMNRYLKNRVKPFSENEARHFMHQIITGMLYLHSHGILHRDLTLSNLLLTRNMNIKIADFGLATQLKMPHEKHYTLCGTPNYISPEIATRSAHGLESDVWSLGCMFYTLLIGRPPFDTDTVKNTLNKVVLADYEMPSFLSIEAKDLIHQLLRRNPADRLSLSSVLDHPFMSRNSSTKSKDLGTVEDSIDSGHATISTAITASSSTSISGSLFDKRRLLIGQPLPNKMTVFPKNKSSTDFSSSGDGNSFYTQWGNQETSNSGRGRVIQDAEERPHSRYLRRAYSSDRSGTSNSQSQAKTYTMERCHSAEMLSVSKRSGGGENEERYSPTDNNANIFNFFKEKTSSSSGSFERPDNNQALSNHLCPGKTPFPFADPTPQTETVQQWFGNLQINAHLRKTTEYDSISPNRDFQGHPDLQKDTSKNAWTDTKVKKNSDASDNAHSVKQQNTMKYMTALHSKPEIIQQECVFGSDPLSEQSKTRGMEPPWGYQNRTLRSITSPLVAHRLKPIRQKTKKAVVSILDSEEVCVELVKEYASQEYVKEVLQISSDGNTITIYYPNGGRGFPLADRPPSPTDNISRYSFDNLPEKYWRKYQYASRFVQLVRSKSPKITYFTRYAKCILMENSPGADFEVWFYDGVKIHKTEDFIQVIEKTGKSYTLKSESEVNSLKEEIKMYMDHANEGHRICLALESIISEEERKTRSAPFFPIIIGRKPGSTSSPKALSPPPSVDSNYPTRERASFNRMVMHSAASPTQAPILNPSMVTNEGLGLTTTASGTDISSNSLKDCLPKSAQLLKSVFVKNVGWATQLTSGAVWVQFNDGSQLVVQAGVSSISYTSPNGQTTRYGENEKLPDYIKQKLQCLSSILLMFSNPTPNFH
Description: Inhibition of GST-tagged human PLK4 (1-391 residues) phosphorylation by ELISA. (In an ELISA, binding on a coated surface is turned into a signal by an enzyme label.)

The target of a further data set is Aurora kinase B (Homo sapiens, UniProt Q96GD4). Description: Inhibition of Aurora B (unknown origin) by FRET-based homogenous assay.
Chain of Aurora kinase B (Q96GD4 whole entry): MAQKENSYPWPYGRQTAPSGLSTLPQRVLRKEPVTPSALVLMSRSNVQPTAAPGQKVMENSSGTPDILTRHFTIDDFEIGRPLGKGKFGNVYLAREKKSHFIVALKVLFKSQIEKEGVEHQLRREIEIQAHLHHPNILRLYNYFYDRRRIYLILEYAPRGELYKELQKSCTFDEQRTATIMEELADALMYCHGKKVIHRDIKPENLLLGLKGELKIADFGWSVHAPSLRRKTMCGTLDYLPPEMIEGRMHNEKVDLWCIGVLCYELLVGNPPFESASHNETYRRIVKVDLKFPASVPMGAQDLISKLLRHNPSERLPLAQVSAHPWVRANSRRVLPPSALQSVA
In data set [6] the target is Serine/threonine-protein kinase Chk2 (Homo sapiens, UniProt O96017). Description: Inhibition of CHK2 (unknown origin) by FRET-based homogenous assay.
Chain of Serine/threonine-protein kinase Chk2 (O96017 whole entry): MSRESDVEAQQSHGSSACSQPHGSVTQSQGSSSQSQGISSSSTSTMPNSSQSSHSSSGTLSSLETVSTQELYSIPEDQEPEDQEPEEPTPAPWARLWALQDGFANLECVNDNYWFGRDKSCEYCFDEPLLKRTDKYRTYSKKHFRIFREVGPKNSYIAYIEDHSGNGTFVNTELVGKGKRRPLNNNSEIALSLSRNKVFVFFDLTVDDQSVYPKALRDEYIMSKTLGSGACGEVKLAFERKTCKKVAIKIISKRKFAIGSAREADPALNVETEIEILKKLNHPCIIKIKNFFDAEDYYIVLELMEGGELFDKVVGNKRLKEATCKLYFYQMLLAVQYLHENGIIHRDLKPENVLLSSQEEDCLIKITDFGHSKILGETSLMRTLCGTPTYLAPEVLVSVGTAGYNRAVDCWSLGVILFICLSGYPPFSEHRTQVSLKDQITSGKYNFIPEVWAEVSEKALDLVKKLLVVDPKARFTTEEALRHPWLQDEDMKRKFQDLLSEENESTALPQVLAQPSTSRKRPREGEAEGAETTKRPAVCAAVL
The target in another data set is Cytochrome P450 2C19 (Homo sapiens, UniProt P33261). The experiment in a line: Inhibition of CYP2C19 in supersomes (unknown origin) using MFC as substrate after 30 mins. The class given is ADME.
Chain of Cytochrome P450 2C19 (P33261 whole entry): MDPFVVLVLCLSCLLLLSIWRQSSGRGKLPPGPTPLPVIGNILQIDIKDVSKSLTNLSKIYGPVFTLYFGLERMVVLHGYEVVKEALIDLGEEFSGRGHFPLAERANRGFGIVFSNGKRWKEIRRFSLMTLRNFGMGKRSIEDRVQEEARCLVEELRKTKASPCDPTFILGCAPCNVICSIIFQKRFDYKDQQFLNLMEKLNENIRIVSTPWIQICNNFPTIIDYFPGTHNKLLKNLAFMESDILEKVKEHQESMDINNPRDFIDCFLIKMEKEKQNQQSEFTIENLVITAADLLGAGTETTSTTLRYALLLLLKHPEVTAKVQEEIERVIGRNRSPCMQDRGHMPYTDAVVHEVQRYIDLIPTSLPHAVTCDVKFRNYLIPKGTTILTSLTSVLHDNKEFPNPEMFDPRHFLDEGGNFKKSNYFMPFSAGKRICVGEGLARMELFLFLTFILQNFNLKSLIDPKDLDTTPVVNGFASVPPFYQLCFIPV
Data set [7] deals with T3, Cytochrome P450 3A4 (Homo sapiens, UniProt P08684). The experiment in a line: Inhibition of CYP3A4 in supersomes (unknown origin) using Dibenzylfluorescein as substrate after 10 mins. The class given is ADME.
T3 sequence (P08684 whole entry): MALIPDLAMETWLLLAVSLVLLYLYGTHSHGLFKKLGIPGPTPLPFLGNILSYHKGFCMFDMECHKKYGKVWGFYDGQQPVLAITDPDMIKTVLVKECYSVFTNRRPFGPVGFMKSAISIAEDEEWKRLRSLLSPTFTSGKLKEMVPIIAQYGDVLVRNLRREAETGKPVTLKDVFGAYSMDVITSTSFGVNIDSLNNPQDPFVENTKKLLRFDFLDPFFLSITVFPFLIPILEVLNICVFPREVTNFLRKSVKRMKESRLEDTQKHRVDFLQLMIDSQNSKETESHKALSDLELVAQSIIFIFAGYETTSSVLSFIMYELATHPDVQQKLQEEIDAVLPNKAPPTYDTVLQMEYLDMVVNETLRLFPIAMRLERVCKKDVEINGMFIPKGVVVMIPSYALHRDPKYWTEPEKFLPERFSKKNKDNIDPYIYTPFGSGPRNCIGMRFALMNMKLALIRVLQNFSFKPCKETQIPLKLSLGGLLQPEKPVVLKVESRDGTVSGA
The target in data set [8] is T3, Cytochrome P450 3A4. The experiment in a line: Inhibition of CYP3A4 in supersomes (unknown origin) using 7-benzyloxy-4-trifluoromethylcoumarin as substrate after 30 mins. The class given is ADME.
The target in another data set is Cytochrome P450 2C9 (Homo sapiens, UniProt P11712). The experiment in a line: Inhibition of CYP2C9 in supersomes (unknown origin) using MFC as substrate after 30 mins. The class given is ADME.
Chain of Cytochrome P450 2C9 (P11712 whole entry): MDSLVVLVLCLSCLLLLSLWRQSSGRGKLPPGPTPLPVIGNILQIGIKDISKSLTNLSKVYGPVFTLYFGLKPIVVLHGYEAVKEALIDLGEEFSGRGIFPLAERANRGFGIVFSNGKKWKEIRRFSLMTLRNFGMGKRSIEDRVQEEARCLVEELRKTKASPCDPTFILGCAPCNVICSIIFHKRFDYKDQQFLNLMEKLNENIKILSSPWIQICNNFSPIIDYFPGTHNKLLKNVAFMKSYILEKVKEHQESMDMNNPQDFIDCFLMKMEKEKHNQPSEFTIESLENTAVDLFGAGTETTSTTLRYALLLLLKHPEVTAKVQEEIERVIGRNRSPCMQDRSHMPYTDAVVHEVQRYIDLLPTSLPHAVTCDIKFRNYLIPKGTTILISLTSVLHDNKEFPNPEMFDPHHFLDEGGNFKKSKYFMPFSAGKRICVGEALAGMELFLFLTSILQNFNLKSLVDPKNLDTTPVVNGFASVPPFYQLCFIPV
The next data set has as its target T4, Cytochrome P450 1A2 (Homo sapiens, UniProt P05177).
T4 sequence (P05177 whole entry): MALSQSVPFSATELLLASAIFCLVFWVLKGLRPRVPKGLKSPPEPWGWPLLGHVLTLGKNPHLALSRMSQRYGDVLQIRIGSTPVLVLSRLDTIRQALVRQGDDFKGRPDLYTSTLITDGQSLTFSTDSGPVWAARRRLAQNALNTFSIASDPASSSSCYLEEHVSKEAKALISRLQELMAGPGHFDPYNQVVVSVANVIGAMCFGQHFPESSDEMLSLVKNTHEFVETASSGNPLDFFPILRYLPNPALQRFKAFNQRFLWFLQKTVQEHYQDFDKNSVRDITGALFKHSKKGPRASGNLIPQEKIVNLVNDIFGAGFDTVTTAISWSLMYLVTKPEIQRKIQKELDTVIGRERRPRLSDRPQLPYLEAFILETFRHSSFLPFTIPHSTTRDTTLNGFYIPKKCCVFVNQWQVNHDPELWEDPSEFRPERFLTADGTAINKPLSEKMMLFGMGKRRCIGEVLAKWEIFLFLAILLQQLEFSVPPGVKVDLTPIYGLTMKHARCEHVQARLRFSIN
The experiment in a line: Inhibition of CYP1A2 in supersomes (unknown origin) using CEC as substrate after 30 mins. The format is ADME.

The target of a further data set is Cytochrome P450 2D6 (Homo sapiens, UniProt P10635). The experiment in a line: Inhibition of CYP2D6 in supersomes (unknown origin) using AMMC as substrate after 30 mins. The format is ADME.
Chain of Cytochrome P450 2D6 (P10635 whole entry, the tested form may be a part): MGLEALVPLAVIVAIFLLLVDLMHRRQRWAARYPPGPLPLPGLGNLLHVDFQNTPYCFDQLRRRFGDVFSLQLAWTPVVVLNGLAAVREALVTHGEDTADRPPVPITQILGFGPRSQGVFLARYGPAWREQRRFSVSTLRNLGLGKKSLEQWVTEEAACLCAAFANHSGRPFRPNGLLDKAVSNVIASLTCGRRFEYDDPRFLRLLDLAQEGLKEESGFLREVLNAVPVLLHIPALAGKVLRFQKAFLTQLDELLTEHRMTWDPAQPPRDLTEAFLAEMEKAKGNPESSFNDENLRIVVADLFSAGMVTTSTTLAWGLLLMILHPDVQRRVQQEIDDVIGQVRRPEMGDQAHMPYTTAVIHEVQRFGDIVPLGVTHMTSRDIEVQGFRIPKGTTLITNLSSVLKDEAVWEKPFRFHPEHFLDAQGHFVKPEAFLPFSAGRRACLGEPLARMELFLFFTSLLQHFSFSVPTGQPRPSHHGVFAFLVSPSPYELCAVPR
The nature of data set [9]: Permeability of the compound at pH 7.4 by PAMPA. The format is ADME. Particulars: read-out: permeability. Background: The PAMPA barrier holds no transporters, so it reflects passive diffusion.
Data set [10] in a line: Solubility of the compound at pH 7.4. To be noted: buffer. The format is physicochemical.
The target in data set [11] is T1, Dual specificity protein kinase TTK. Description: Inhibition of SUMO-tagged human TTK (1-275 residues) compound pre-incubated for 15 mins prior ATP addition by MBP-based assay.
The nature of data set [12]: Growth inhibition of human HCT116 cells after 5 days by SRB assay. The format is functional. To be noted: HCT-116, 120 h.
For a further data set, the system named is MDA-MB-468. Description: Growth inhibition of human MDA-MB-468 cells after 5 days by SRB assay. The class given is functional. To be noted: MDA-MB-468, 120 h.
The subject of the next data set is A549. The experiment in a line: Growth inhibition of human A549 cells after 5 days by SRB assay. The class given is functional. Particulars: A549, 120 h.

The source made the active and inactive calls. The calls are words filed in the database; no cut-off is given here.

In general, IC50 refers to the point on the concentration scale where inhibition reaches its midpoint. In turn, `Oc1c2ccccc2c2c3c(cccc13)N=N2` [SP-600125] showed a concentration for half-maximal inhibition (IC50) in [1] of 2500 nM.
Turning to `c1ccc(-c2[nH]nc3ccccc23)cc1`, the inhibition entry in data set [2] is “inactive”. The outcome in [3] was inactive. Further, 12000 nM corresponded to half-maximal inhibition in data set [1] (IC50).
Compound `O=Cc1ccc2c(-c3cccnc3)n[nH]c2c1` yielded an IC50 in data set [1] of 12000 nM.
Turning to `O=c1[nH]cc(F)c(=O)[nH]1` [FLUOROURACIL], the inhibition in vivo at 15 mg/kg in data set [4] amounted to 46%.
In the case of `N#Cc1ccc2c(/C=C/c3ccncc3)n[nH]c2c1`, in [1], half-maximal inhibition (IC50) required 5000 nM.
Compound `NCc1cccc(-c2n[nH]c3cccc(Cl)c23)c1` showed an IC50 in [1] greater than 50000 nM.
In general, solubility refers to how much of the substance goes into solution per volume. Read a high solubility as a readily soluble substance. Broadly, the GI50 is the concentration giving 50% growth inhibition. Lower therefore signals greater sensitivity of the cells. With `CCc1cccc(CC)c1NC(=O)Nc1ccc2[nH]nc(-c3cccc(S(N)(=O)=O)c3)c2c1`, the 50% inhibitory concentration (IC50) in data set [5] is 130 nM; at Aurora kinase B it was 2400 nM; in data set [6], 410 nM; against Cytochrome P450 2C19, greater than 1000 nM; against Cytochrome P450 3A4 [7], 10000 nM; at Cytochrome P450 3A4 [8], 1000 nM. Moreover, the IC50 on Cytochrome P450 2C9 is 1700 nM; at Cytochrome P450 1A2 it was greater than 10000 nM; on Cytochrome P450 2D6, greater than 10000 nM; in data set [11], 3.5 nM. Besides, the Papp in data set [9] is less than 21 ×10⁻⁶ cm/s. This compound showed a solubility in data set [10] of less than 0.1 µg/mL. In [12], the 50% growth inhibitory concentration (GI50) is greater than 50000 nM.
In turn, `NC(=O)c1cccc(-c2n[nH]c3cccc(Cl)c23)c1` showed a half-inhibitory concentration (IC50) in data set [1] of 17000 nM.
As to `COC(C(=O)Nc1ccc2[nH]nc(-c3cccc(S(N)(=O)=O)c3)c2c1)c1ccccc1` (racemic), the IC50 in data set [11] is 26 nM. The figures for the 50% growth inhibitory concentration (GI50) (in data set [12]; with MDA-MB-468; with A549) were 1060 nM, 2200 nM and 2500 nM, respectively.
As for `CO[C@@H](C(=O)Nc1ccc2[nH]nc(-c3cccc(S(N)(=O)=O)c3)c2c1)c1ccccc1`, 30 nM corresponded to half-maximal inhibition in data set [11] (IC50). The 50% growth inhibitory concentration (GI50) was found to be 850 nM in data set [12], 3200 nM in the data set on MDA-MB-468 and 2400 nM in the data set with A549.
Take `CN(C)[C@H](C(=O)Nc1ccc2[nH]nc(-c3cccc(S(N)(=O)=O)c3)c2c1)c1ccccc1`: in data set [11], the IC50 was 11 nM. Besides, the figures for the GI50 (in data set [12]; in the data set with MDA-MB-468; with A549) were 520 nM, 840 nM and 830 nM, respectively.
As for `NS(=O)(=O)c1cccc(-c2n[nH]c3ccccc23)c1`, the IC50 came to 2600 nM in [1] and 1600 nM in data set [11].
`NS(=O)(=O)c1cccc(-c2n[nH]c3cccc(Cl)c23)c1`: the IC50 in data set [1] was 1800 nM; in data set [11], 1900 nM.
Turning to `NS(=O)(=O)c1cccc(-c2n[nH]c3ccc(C(=O)N[C@H]4CCc5ccccc54)cc23)c1`, the outcome in data set [3] was inactive.
`CN(C)C(C(=O)Nc1ccc2[nH]nc(-c3cccc(S(N)(=O)=O)c3)c2c1)c1ccccc1` (racemic) returned an IC50 in data set [11] of 12 nM. In addition, the GI50 in [12] worked out at 660 nM; in the data set with MDA-MB-468, 1400 nM; in the data set with A549, 1700 nM.
In data set [1], `NS(=O)(=O)c1ccc(-c2n[nH]c3cccc(Cl)c23)cc1` registered an IC50 of 18000 nM.
`COc1cc(N2CCC(O)CC2)ccc1Nc1nc(Nc2ccccc2S(=O)(=O)C(C)C)c2cc[nH]c2n1` had an IC50 in [1] of 370 nM.

These data come from ChEMBL document CHEMBL3352261, “Discovery of inhibitors of the mitotic kinase TTK based on N-(3-(3-sulfamoylphenyl)-1H-indazol-5-yl)-acetamides and carboxamides” (Bioorg Med Chem, 2014).
